Data: ChEMBL document CHEMBL5104108, “Concise synthesis and biological activity evaluation of novel pyrazinyl-aryl urea derivatives against several cancer cell lines, which can especially induce T24 apoptotic and necroptotic cell death” (RSC Med Chem, 2022)
Active and inactive are the calls of the source. The rule behind the calls is not given here.

Assays:
[1] = test system: T-24; assay: Antiproliferative activity against human T24 cells measured after 48 hrs by MTT assay; type: functional, cell-based; conditions: T-24, 48 h
Outline: (§1)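 Cells seeded 5 × 10^3 per well, grown overnight at 37 °C, then exposed to compound at final 1–40 μM (1, 2.5, 5, 7.5, 10, 12.5, 15, 20, 30, 40 μM) for the stated period. MTT added, 4 h at 37 °C, formazan dissolved in DMSO, absorbance read. IC50 = concentration killing 50% of cells relative to untreated control; mean ± S.D. of four independent experiments.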

[2] = Antiproliferative activity against human HCV-29 cells measured after 48 hrs by MTT assay; type: functional, cell-based; conditions: HCV-29, 48 h; outline: as §1
[3] = test system: MGC-803; assay: Antiproliferative activity against human MGC-803 cells measured after 48 hrs by MTT assay; type: functional, cell-based; conditions: MGC-803, 48 h; outline: as §1
[4] = test system: HepG2; assay: Antiproliferative activity against human HepG2 cells measured after 48 hrs by MTT assay; type: functional, cell-based; conditions: HepG2, 48 h; outline: as §1
[5] = Selectivity index, ratio IC50 for antiproliferative activity against human HCV-29 cells over IC50 for antiproliferative activity against human T24 cells; type: toxicity, cell-based; conditions: HCV-29 cells versus T24 cells
Outline: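 MTT assay, 48 h exposure at final 1–40 μM in T24 and normal bladder epithelial HCV29 cells (5 × 10^3/well, seeded overnight, 37 °C). MTT added for 4 h and formazan dissolved in DMSO. IC50 taken relative to untreated control, four parallel samples. SI = IC50(HCV29)/IC50(T24).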

[6] = AUMC in Sprague-Dawley rat at 12 mg/kg, IG measured HPLC analysis; type: ADME, organism-based; conditions: in vivo, po
[7] = test system: T-24; assay: Down-regulation of RIPK1 expression in human T24 cells at 7.5 to 10 uM measured after 16 hrs by Western blot analysis; type: functional, cell-based; conditions: dose 7.5-10 µM
Outline: (§2)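 T24 cells co-incubated 16 h with or without Nec-1 (60 μM). Lysates quantified by BCA, 40 μg protein resolved by SDS-PAGE, transferred to PVDF, probed with primary and peroxidase-conjugated secondary antibodies, detected by ECL. Band gray values normalized to β-actin loading control.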

[8] = MRT (0 to 48 hrs) in Sprague-Dawley rat at 12 mg/kg, IG measured HPLC analysis; type: ADME, organism-based; conditions: in vivo, po
Outline: (§3)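 Fasted (12 h) male-unspecified Sprague-Dawley rats (250 ± 20 g), n = 6 per group. Single intragastric dose of suspension (2 mg mL−1 in Tween 80/0.9% NaCl 1.5:5 v/v). Orbital blood drawn at 0.5–48 h and plasma assayed by reversed-phase C18 HPLC-UV. One-compartment fit, weight 1.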

[9] = test system: T-24; assay: Down-regulation of p-MLKL expression in human T24 cells at 7.5 to 10 uM measured after 16 hrs by Western blot analysis; type: functional, cell-based; conditions: dose 7.5-10 µM; outline: as §2
[10] = test system: T-24; assay: Down-regulation of RIPK2 expression in human T24 cells at 7.5 to 10 uM measured after 16 hrs by Western blot analysis; type: functional, cell-based; conditions: dose 7.5-10 µM; outline: as §2
[11] = Half-life in Sprague-Dawley rat at 12 mg/kg, IG measured HPLC analysis; type: ADME, organism-based; conditions: in vivo, po
[12] = Cmax in Sprague-Dawley rat at 12 mg/kg, IG measured HPLC analysis; type: ADME, organism-based; parameters: dose 12 mg/kg, route ig; conditions: in vivo, po
[13] = Clearance in Sprague-Dawley rat at 12 mg/kg, IG measured HPLC analysis; type: ADME, organism-based; conditions: in vivo, po
[14] = Absorption rate constant in Sprague-Dawley rat at 12 mg/kg, IG measured HPLC analysis; type: ADME, organism-based; conditions: in vivo, po
[15] = test system: T-24; assay: Down-regulation of MLKL expression in human T24 cells at 7.5 to 10 uM measured after 16 hrs by Western blot analysis; type: functional, cell-based; conditions: dose 7.5-10 µM; outline: as §2
[16] = AUC (0 to 48 hrs) in Sprague-Dawley rat at 12 mg/kg, IG measured HPLC analysis; type: ADME, organism-based; parameters: time < 48 hr, dose 12 mg/kg, route ig; conditions: in vivo, po
[17] = Tmax in Sprague-Dawley rat at 12 mg/kg, IG measured HPLC analysis; type: ADME, organism-based; conditions: in vivo, po; outline: as §3
[18] = test system: T-24; assay: Down-regulation of RIPK3 expression in human T24 cells at 7.5 to 10 uM measured after 16 hrs by Western blot analysis; type: functional, cell-based; conditions: dose 7.5-10 µM; outline: as §2
[19] = test system: T-24; assay: Down-regulation of p-RIPK1 expression in human T24 cells at 7.5 to 10 uM measured after 16 hrs by Western blot analysis; type: functional, cell-based; conditions: dose 7.5-10 µM; outline: as §2
[20] = test system: T-24; assay: Down-regulation of p-RIPK3 expression in human T24 cells at 7.5 to 10 uM measured after 16 hrs by Western blot analysis; type: functional, cell-based; conditions: dose 7.5-10 µM; outline: as §2

Compound	IC50 [1] [µM]	IC50 [2] [µM]	IC50 [3] [µM]	IC50 [4] [µM]	SI [5]	other results
Cc1ccc(NC(=O)Nc2cccc(CNc3nccnc3Cl)c2)cc1C	8.93	12.8	9.87	10.7	1.43	–
O=C(Nc1cccc(CNc2nccnc2Cl)c1)Nc1ccccc1Cl	6.68	28.1	7.13	8.56	4.21	–
O=C(Nc1cccc(CNc2nccnc2Cl)c1)Nc1ccc(Cl)cc1Br	6.65	24	7.48	6.72	3.61	–
O=C(Nc1cccc(CNc2nccnc2Cl)c1)NC1CCCCC1	> 40	> 40	> 40	> 40	–	–
O=C(Nc1cccc(CNc2nccnc2Cl)c1)Nc1cccc(C(F)(F)F)c1	5.08	28.7	7.29	6.21	5.64	–
CCOc1ccc(NC(=O)Nc2cccc(CNc3nccnc3Cl)c2)cc1	9.08	30.5	7.24	7.05	3.36	–
Cc1cccc(NC(=O)Nc2cccc(CNc3nccnc3Cl)c2)c1	9.57	28.3	14.6	11.2	2.96	–
O=C(Nc1ccccc1)Nc1cccc(CNc2nccnc2Cl)c1	19.8	36.2	16.3	15.6	1.83	–
O=C(Nc1cccc(Cl)c1)Nc1cccc(CNc2nccnc2Cl)c1	6.81	21.4	5.33	9.14	3.14	–
Cc1ccc(NC(=O)Nc2cccc(CNc3nccnc3Cl)c2)c(C)c1	9.23	23.8	10.1	9.29	2.58	–
COc1ccccc1NC(=O)Nc1cccc(CNc2nccnc2Cl)c1	10.4	18.2	12.2	13.7	1.74	–
CS(=O)(=O)c1ccc(NC(=O)Nc2cccc(CNc3nccnc3Cl)c2)cc1	29.3	> 40	12.3	15.1	–	–
CC(C)(C)c1ccc(NC(=O)Nc2cccc(CNc3nccnc3Cl)c2)cc1	6.01	15.3	4.82	7.55	2.54	–
Cc1ccccc1NC(=O)Nc1cccc(CNc2nccnc2Cl)c1	13.6	33.6	14	15.3	2.47	–
CCc1cccc(CC)c1NC(=O)Nc1cccc(CNc2nccnc2Cl)c1	6.39	18.7	6.13	10.8	–	–
O=C(Nc1cccc(CNc2nccnc2Cl)c1)Nc1ccc(F)c(Cl)c1	4.99	24.7	5.02	6.75	4.94	–
O=C(Nc1cccc(CNc2nccnc2Cl)c1)Nc1ccc(Cl)cc1Cl	5.74	25.4	6.43	7.23	4.42	–
Cc1ccc(NC(=O)Nc2cccc(CNc3nccnc3Cl)c2)cc1	9.82	20.1	11.9	11.5	2.05	–
CN(C)c1ccc(NC(=O)Nc2cccc(CNc3nccnc3Cl)c2)cc1	20.2	> 40	11.5	> 40	–	–
O=C(Nc1cccc(CNc2nccnc2Cl)c1)Nc1ccccc1F	7.45	25.1	6.44	10.5	3.37	–
O=C(Nc1cccc(CNc2nccnc2Cl)c1)Nc1cccc2ccccc12	> 40	> 40	32.7	> 40	–	–
O=C(Nc1cccc(CNc2nccnc2Cl)c1)NC1CCCC1	> 40	> 40	23.4	18.4	–	–
CCc1ccccc1NC(=O)Nc1cccc(CNc2nccnc2Cl)c1	8.72	16.4	9.37	7.86	1.88	–
CNC(=O)c1cc(Oc2ccc(NC(=O)Nc3ccc(Cl)c(C(F)(F)F)c3)c(F)c2)ccn1 [REGORAFENIB]	5.98	12.9	9.46	10.4	2.16	AUMC [6]: 737185 hr2.ng/ml; Activity [7]: Active; MRT last [8]: 7.29 h; Activity [9]: Active; Activity [10]: Active; half-life [11]: 5.06 h; Cmax [12]: 3100 ng/mL; CL/F [13]: 0.986 mL/min; Ka [14]: 0.138 h⁻¹; Activity [15]: Active; AUC(0-t) at 48 h [16]: 50700 ng·h/mL; Tmax [17]: 8.07 h; Activity [18]: Active; Activity [19]: Active; Activity [20]: Active
Nc1ccn([C@@H]2O[C@H](CO)[C@@H](O)C2(F)F)c(=O)n1 [GEMCITABINE]	–	21.5	–	–	2.12	–
O=C(Nc1cccc(CNc2nccnc2Cl)c1)Nc1ccc(Cl)c(Cl)c1	5.21	27.2	4.97	6.17	5.22	–
COc1ccc(NC(=O)Nc2cccc(CNc3nccnc3Cl)c2)cc1	9.82	20.9	9.24	12	2.13	–
O=C(Nc1ccc(Cl)cc1)Nc1cccc(CNc2nccnc2Cl)c1	5.47	19.4	4.98	8.35	3.54	–
Cc1ccc(NC(=O)Nc2cccc(CNc3nccnc3Cl)c2)cc1Cl	7.39	21.5	17.5	11.3	2.91	–
